# In the library only some 3.1% were active in any assay of this set; here they are far more common.
# SENP8 block-1 – human SENP8 protease inhibitors, primary screen, biochemical, fluorescence, Nedd8 protein substrate, uHTS; Sentrin-specific protease 8 (Homo sapiens), Q96LD8; recombinant SENP8; inhibition, % at 20 µM; actives 0.64% (n = 360,000); in the data active = inhibition mostly above about 40%, no sharp cut-off; inactive = mostly below about 27%
# UBC13 inh – UBC13 polyubiquitin chain formation inhibitors, primary screen, biochemical, TR-FRET, uHTS; inhibition, % at 20 µM; actives 0.47% (n = 330,000); Ubiquitin-conjugating enzyme E2 N (Homo sapiens), P61088; AID 485273, 2010; in the data active = inhibition above about 45%, passing the limit was not always enough
# Target sequence (P61088 whole entry, looked up): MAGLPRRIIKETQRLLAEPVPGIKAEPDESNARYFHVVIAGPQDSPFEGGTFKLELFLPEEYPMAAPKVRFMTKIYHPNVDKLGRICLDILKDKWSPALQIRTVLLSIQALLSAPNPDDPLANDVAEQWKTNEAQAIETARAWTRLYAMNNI
# SENP6 block – SENP6 protease inhibitors, primary screen, biochemical, luminescence, uHTS; Sentrin-specific protease 6 (Homo sapiens), Q9GZR1; Recombinant SENP6 catalytic domain, aminoluciferin luminescence; inhibition, % at 10 µM; actives 1.8% (n = 330,000);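 active = inhibition above about 50% at the single tested dose, limit read from the data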;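 note: plate controls were DMSO wells with enzyme for no effect and DMSO wells lacking enzyme for full effect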
# Apaf1 inhib – inhibitors of human Apaf-1 apoptosome, primary screen, biochemical, DEVD-Rh110 fluorescence, uHTS; Apoptotic protease-activating factor 1 (Homo sapiens), O14727; actives 0.71% (n = 330,000); inhibition, % at 20 µM; reconstituted apoptosome caspase-3 activity; active = inhibition of at least 40% at 20 µM;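 note: plate controls were DMSO wells for no effect and DEVD-CHO caspase inhibitor wells for full effect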
#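 Assay system – apoptosome proteins · Medium – Hepes buffer, pH 7.5 · Also added – cytochrome c with DEVD-Rh110 · Timing – 30 min compound preincubation, 50 min activation, room temperature · Detection – Rh110 fluorescence, excitation 480 nm, emission 540 nm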
# SENP8 block-2 – SENP8 protease inhibitors, primary screen, biochemical, luminescence | purified SENP8, Z-RLRGG-aminoluciferin cleavage | inhibition, % at 10 µM | actives 1.2% (n = 330,000); in the data active = inhibition above about 50%
# SENP7 inh – SENP7 protease inhibitors, primary screen, biochemical, luminescence, uHTS; Sentrin-specific protease 7 (Homo sapiens), Q9BQF6; recombinant SENP7, Z-RLRGG-aminoluciferin luminescence, 40 min; inhibition, % at 5 µM; actives 1.5% (n = 330,000);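 active = inhibition above about 50% at the single test dose, limit read from the data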;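 note: plate controls were DMSO with enzyme for no effect and no enzyme buffer wells for full effect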
# Casp3 UBC13 ctr – CASP3 inhibitor validation, counterassay for project on UBE2N polyubiquitination blockers, biochemical, one dose | shares compounds with UBC13 inh | Recombinant caspase-3, Caspase-Glo 3/7 luminescence, 60 min | actives 4% (n = 1,400) | inhibition, % at 20 µM;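 active = mean inhibition across replicates above about 26%, limit read from the data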;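 note: plate controls were DMSO with caspase-3 for no effect and DMSO wells lacking enzyme for full effect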
# Target sequence (P42574 whole entry, looked up): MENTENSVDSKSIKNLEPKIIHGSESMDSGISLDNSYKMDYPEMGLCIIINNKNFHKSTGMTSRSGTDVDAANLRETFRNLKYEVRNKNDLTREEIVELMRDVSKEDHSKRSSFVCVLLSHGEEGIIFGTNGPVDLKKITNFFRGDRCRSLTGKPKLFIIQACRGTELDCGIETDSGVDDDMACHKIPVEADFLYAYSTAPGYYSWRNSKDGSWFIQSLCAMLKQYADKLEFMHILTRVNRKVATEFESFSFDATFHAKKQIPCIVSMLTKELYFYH
# UBC13 conf – UBC13 polyubiquitination inhibitors, single-point retest, confirmation, biochemical, TR-FRET, single concentration | shares compounds with UBC13 inh | inhibition, % at 10 µM | actives 68% (n = 1,400) | AID 488859, 2010; in the data active = inhibition above about 45%
# * marks the source's active call; other numbers are inactive results; ? = inconclusive; . = no result given.
SMILES,SENP8 block-1,UBC13 inh,SENP6 block,Apaf1 inhib,SENP8 block-2,SENP7 inh,Casp3 UBC13 ctr,UBC13 conf
O=C(Cn1cc(C(=O)c2cccs2)c2ccccc21)NC1CCCCC1,-28,61*,-6,10,-1,-6,-7,36
CCOc1ccc(C(C(=O)NCC2CCCO2)N(C(=O)c2snc(C(N)=O)c2N)c2ccc(F)cc2)cc1 (stereo not drawn),-315,17,-3,20,-4,-2,.,.
COc1cc(CN2C[C@@H](CO)O[C@@H](n3cnc4c(NC(C)C)ncnc43)C2)cc(OC)c1OC,4,.,.,.,.,.,.,.
CCCCN1CCc2c1nc1ccc(Br)cc1c2N,-181,55*,-5,-14,-6,3,1,?
Cc1ccc(NC(=O)CN2C(=O)S/C(=C/c3ccc(O)c([N+](=O)[O-])c3)C2=O)cc1C,34,-70,-27,-16,31,2,.,.
CNC(=O)c1ccsc1NC(=O)C1CCCN1S(=O)(=O)c1cccs1 (stereo not drawn),6,46*,-1,1,-10,-10,8,79*
COC(=O)C1=C(C)N(CC2CC2)C(=NCc2cccc(Cl)c2)N[C@H]1c1ccccc1,-38,54*,-5,8,-1,-4,-2,31
Cc1[nH]c(=S)c(C#N)c(-c2ccccc2)c1C(=O)Nc1ccccc1,-4,51*,-18,12,-7,-2,3,?
C#CCOCCOCCOCCNc1nc(N2CCN(C(=O)[C@H](CCCCN)n3cc([C@@H](N)CO)nn3)CC2)nc(N2CCN(C(=O)[C@H](CCCCN)n3cc([C@@H](N)CC(C)C)nn3)CC2)n1,25,73*,-9,12,-14,-10,3,66*
COC(=O)c1ccccc1NC(=O)[C@@H]1CCC(=O)N1C1OC(=O)c2c1ccc(OC)c2OC (stereo partly drawn),10,4,-16,-7,-10,1,.,.
O=C(Nc1cccc2nsnc12)c1ccc(-c2cccc(Cl)c2)o1,-370,49*,32,40,12,9,32*,8
O=C(NC(=Nc1nc2ccccc2o1)NC(=O)c1ccccc1)c1ccccc1,-351,2,-2,-6,-2,-2,.,.
CCCCN1C(=O)C(CC(=O)NCC2CCCCC2)CC(C(=O)N2CCCCCC2)=C1C (stereo not drawn),2,.,.,.,.,.,.,.
COc1ccccc1OCC(=O)N/N=C(\C)c1ccc2ccccc2c1,20,.,.,.,.,.,.,.
CC1=C(C(=O)N(C)C)CC(CC(=O)NCCCCc2ccccc2)C(=O)N1Cc1ccccc1 (stereo not drawn),-9,.,.,.,.,.,.,.
CCOC(=O)C1CCCN(C(=O)COc2ccc(C(C)(C)C)cc2)CC1 (stereo not drawn),22,.,.,.,.,.,.,.
COc1ccc(/C=C2/Sc3ccc(C(=O)NCCN4CCCCCC4)cc3NC2=O)cc1,16,67*,-5,49*,-17,3,0,86*
CCCCN(C(=O)c1ccco1)c1nnc(-c2cc(OC)c(OC)c(OC)c2)s1,-78,50*,-10,3,1,0,2,38
COc1ccc(C(=O)OCC(=O)c2cc(OC)ccc2OC)c(OC)c1,-302,7,-6,17,-13,-4,.,.
CN(C)C(CNC(=O)c1coc2ccccc2c1=O)c1ccccc1 (stereo not drawn),0,56*,7,11,-6,-5,12,59*
CN(C)/C=C/C(=O)c1ccc(Cl)cc1Cl,-51,2,11,-1,3,1,.,.
Cc1ccc2nc(/N=C(\N)NC(=O)NC3CCCCC3)nc(C)c2c1,-38,49*,7,15,0,-4,1,68*

# Screens from PubChem.
